The source of these data is ChEMBL document CHEMBL2177069, “Novel peptidomimetic compounds containing redox active chalcogens and quinones as potential anticancer agents” (Eur J Med Chem, 2012).

Data set [1] has as its system MCF7. As to the kind of experiment: Induction of Cell cycle arrest in human MCF7 cells assessed as G2/M phase cells at IC50 concentration after 24 hrs by PI-staining based flow cytometric analysis (reference value: 13%). In kind it is functional. An outline of the steps: (§1)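 MCF-7 cells (10^6) were treated for 24 h, with methanol as the vehicle control. Cells were fixed in cold 70% methanol at 4 °C for one day, washed with PBS, and permeabilized with 0.1% saponin in PBS. They were stained with propidium iodide plus RNase for 30 min. DNA content was read by flow cytometry, giving percentages of cells per cell-cycle phase.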
Background: In flow cytometry, cells or beads pass a laser one at a time.

The subject of data set [2] is MCF7. As to the kind of experiment: Induction of Cell cycle arrest in human MCF7 cells assessed as S phase cells at IC50 concentration after 24 hrs by PI-staining based flow cytometric analysis (reference value: 19%). Type of data set: functional. An outline of the steps: as §1
Data set [3] relates to MCF7. As to the kind of experiment: Induction of Cell cycle arrest in human MCF7 cells assessed as G0/1 phase cells at IC50 concentration after 24 hrs by PI-staining based flow cytometric analysis (reference value: 68%). Type of data set: functional. An outline of the steps:
as §1

For data set [4], the system named is PtK2. The data set is described as follows: Induction of oxidative stress in potoroo PtK2 cells assessed as hole in the endoplasmic reticulum after 24 hrs by immunofluorescence microscopic analysis. Type of data set: functional, cell-based. To be noted: Potorous tridactylus. The procedure, abridged: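 PtK2 cells were grown on coverslips and treated once semi-confluent, for 24 h. Cells were fixed with 3.7% paraformaldehyde followed by 0.1% Triton X-100, or with cold methanol/acetone 50:50. Primary and secondary antibodies were applied for 45 min each: anti-GRP94 for ER, anti-α-tubulin. Actin was stained with phalloidin and nuclei with DAPI. Imaging was by fluorescence microscopy with a CCD camera.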

Data set [5] has as its system MCF7. As to the kind of experiment: Induction of oxidative stress in human MCF7 cells assessed as decrease in GSH level at 5 uM after 1 hr by DTNB assay relative to control. Type of data set: functional. More on the design: scale not given: the % may be the effect or the level left. The procedure, abridged: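 MCF-7 cells (10^6) were treated for 1 h at 37 °C, trypsinized, and washed twice with cold PBS. GSH was extracted with chilled 5% metaphosphoric acid at 4 °C for 2 h, then the lysate was centrifuged. Supernatant was mixed with 0.2 M sodium phosphate pH 8.0 and 0.04 mM DTNB for 10 min at room temperature. Absorbance was read at 412 nm against a reagent blank, and GSH was quantified from a standard curve.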

For data set [6], the system named is HUVEC. As to the kind of experiment: Induction of oxidative stress in human HUVEC cells assessed as increase in superoxide free radical production after 1 hr by DHE-based by fluorescence spectrophotometric analysis. In kind it is cell-based. An outline of the steps: (§2)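 Cells were seeded at 10^5 per well and given graded compound concentrations for 1 h. They were then loaded with DHE or DCF probe for 30 min in the dark. Fluorescence was read immediately: DHE ex 540/em 600 nm; DCF ex 485/em 528 nm. Results were expressed as arbitrary units per 10^5 cells.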

For data set [7], the system named is HUVEC. The data set is described as follows: Induction of oxidative stress in human HUVEC cells assessed as increase in hydrogen peroxide free radical production after 1 hr by DCF-based fluorescence spectrophotometric analysis. Type of data set: cell-based. An outline of the steps:
as §2

The test system of data set [8] is A-431. The data set is described as follows: Induction of oxidative stress in human A431 cells assessed as increase in superoxide free radical production after 1 hr by DHE-based by fluorescence spectrophotometric analysis. In kind it is functional, cell-based. An outline of the steps: as §2
The test system of data set [9] is A-431. The data set is described as follows: Induction of oxidative stress in human A431 cells assessed as increase in hydrogen peroxide free radical production after 1 hr by DCF-based fluorescence spectrophotometric analysis. In kind it is functional, cell-based. The procedure, abridged:
as §2

Calls of active or inactive are those of the source. No cut-off for these calls is given here.

In the case of `CC1=C([Se]CC(OC(=O)[C@@H](CO)NC(=O)OC(C)(C)C)C(=O)NC(C)(C)C)C(=O)c2ccccc2C1=O` (stereo not given in full), the Activity in data set [1] was 12%; in [2], 7.7%; in [3], 80%; in data set [5], 59%. For the same compound, in data set [4], the result was Active.

Take `CC1=C(SCCC(=O)OC(C[Se]C2=C(C)C(=O)c3ccccc3C2=O)C(=O)NCCCCCC(=O)OCc2ccccc2)C(=O)c2ccccc2C1=O` (stereo not given): the result in data set [4], in data set [8] and in [9] was Active. Besides, the Activity result in [6] and in data set [7] was “Non-toxic” each time.
